According to ChEMBL document CHEMBL1142724 (J Med Chem, 2005):
Values joined by “and” are separate entries in the source; they are usually repeats but may differ in a detail not shown here. Equal entries are not always repeated. Values belong to the molecule of their own block, whether it stands above or below them.

Experiments:
[1] = biological target: T1, Transient receptor potential cation channel subfamily V member 1 (Rattus norvegicus, UniProt O35433); test: Effective concentration against rat transient receptor potential vanilloid 1 receptor (n=6)
Method in brief: (§1)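 HEK293 cells stably expressing human or rat TRPV1 were loaded with 4 µM Fluo-3/AM for 60 min at room temperature. Cells were held in HEPES buffer, pH 7.45, with 2 mM CaCl2. Capsaicin-like Ca2+ flux was read on FLIPR with compounds up to 30 µM. Counts were basal-subtracted. Values came from a four-parameter Hill fit, as mean ± SEM.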

[2] = biological target: T2, Transient receptor potential cation channel subfamily V member 1 (Homo sapiens, UniProt Q8NER1); test: Effective concentration against human transient receptor potential vanilloid 1 receptor (n=6); method in brief: as §1
[3] = biological target: Transient receptor potential cation channel subfamily V member 1 (Rattus norvegicus) (UniProt O35433); test: Percentage efficacy against rat transient receptor potential vanilloid 1 receptor (n=3)
Method in brief: (§2)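 FLIPR Ca2+ flux in HEK293 cells stably expressing human TRPV1 or rat TRPV1, grown in DMEM with 10% FBS. Cells were seeded, incubated overnight, then loaded with 4 µM Fluo-3/AM and 0.01% Pluronic-F127 for 60 min at room temperature. Assay buffer was HEPES-buffered saline with 2 mM CaCl2, pH 7.45. Intracellular Ca2+ was read during compound exposure, 0.3 nM–30 µM in half-log steps. Signal was basal-subtracted, taking the smaller of the peak and end-of-incubation values.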

[4] = biological target: T2, Transient receptor potential cation channel subfamily V member 1; test: Percentage efficacy against human transient receptor potential vanilloid 1 receptor (n=3); method in brief: as §2
[5] = biological target: T2, Transient receptor potential cation channel subfamily V member 1; test: Inhibition of human transient receptor potential vanilloid 1 receptor (n=3)
Method in brief: (§3)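 FLIPR Ca2+ influx in Fluo-3-loaded HEK293 cells stably expressing human or rat TRPV1. Compound was added at 0.3 nM–30 µM final, in half-log steps, for 3 min before capsaicin. Signal was the smaller of peak and end fluorescence after basal subtraction. IC50 came from a four-parameter logistic fit.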

[6] = biological target: T1, Transient receptor potential cation channel subfamily V member 1; test: Effective concentration against rat transient receptor potential vanilloid 1 receptor (n=3); method in brief: as §1
[7] = biological target: T1, Transient receptor potential cation channel subfamily V member 1; test: Inhibition of rat transient receptor potential vanilloid 1 receptor (n=2); method in brief: as §3
[8] = biological target: T2, Transient receptor potential cation channel subfamily V member 1; test: Inhibition of human transient receptor potential vanilloid 1 receptor (n=4); method in brief: as §3
[9] = biological target: T1, Transient receptor potential cation channel subfamily V member 1; test: Inhibition of rat transient receptor potential vanilloid 1 receptor (n=4)
Method in brief: as §3, with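 “capsaicin. Capsaicin was 15 nM final for human; for rat it was 15 nM, or 100 nM in later runs.” for “capsaicin.”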

[10] = biological target: T1, Transient receptor potential cation channel subfamily V member 1; test: Effective concentration against rat transient receptor potential vanilloid 1 receptor (n=2); method in brief: as §1
[11] = biological target: T2, Transient receptor potential cation channel subfamily V member 1; test: Effective concentration against human transient receptor potential vanilloid 1 receptor (n=3); method in brief: as §1
[12] = biological target: T2, Transient receptor potential cation channel subfamily V member 1; test: Inhibition of human transient receptor potential vanilloid 1 receptor (n=2)
Method in brief: as §3, with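 “capsaicin. Capsaicin was 15 nM final for human; for rat it was 15 nM, or 100 nM in later runs.” for “capsaicin.”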

[13] = biological target: T1, Transient receptor potential cation channel subfamily V member 1; test: Inhibition of rat transient receptor potential vanilloid 1 receptor (n=3)
Method in brief: as §3, with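 “capsaicin. Capsaicin was 15 nM final for human; for rat it was 15 nM, or 100 nM in later runs.” for “capsaicin.”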

[14] = biological target: T2, Transient receptor potential cation channel subfamily V member 1; test: Inhibition of human transient receptor potential vanilloid 1 receptor (n=6)
Method in brief: as §3, with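 “capsaicin. Capsaicin was 15 nM final for human; for rat it was 15 nM, or 100 nM in later runs.” for “capsaicin.”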

[15] = biological target: T2, Transient receptor potential cation channel subfamily V member 1; test: Effective concentration against human transient receptor potential vanilloid 1 receptor (n=6); Inactive; method in brief: as §1
[16] = biological target: T2, Transient receptor potential cation channel subfamily V member 1; test: Inhibition of human transient receptor potential vanilloid 1 receptor (n=5)
Method in brief: as §3, with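 “capsaicin. Capsaicin was 15 nM final for human; for rat it was 15 nM, or 100 nM in later runs.” for “capsaicin.”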

[17] = biological target: T2, Transient receptor potential cation channel subfamily V member 1; test: In vitro inhibition of anandamide activated human TRPV1 receptor in [Ca2+] influx assay
[18] = biological target: T2, Transient receptor potential cation channel subfamily V member 1; test: In vitro inhibition of PMA-activated human TRPV1 receptor in [Ca2+] influx assay
Method in brief: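 Human TRPV1-HEK293 cells were loaded with Fluo-3 and preincubated with compound for 3 min. They were then stimulated with 300 nM PMA, and fluorescence was monitored for 5–10 min on FLIPR. IC50 came from a four-parameter logistic fit.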

[19] = biological target: T1, Transient receptor potential cation channel subfamily V member 1; test: In vitro inhibition of acid activated rat TRPV1 receptor in [Ca2+] influx assay
Method in brief: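 Rat TRPV1-HEK293 cells loaded with Fluo-3 were challenged for about 5 min with pH 5.8–6.0 solution to raise basal Ca2+.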

[20] = biological target: T2, Transient receptor potential cation channel subfamily V member 1; test: Effective concentration against human transient receptor potential vanilloid 1 receptor (n=2); method in brief: as §1
[21] = biological target: T2, Transient receptor potential cation channel subfamily V member 1; test: Percentage efficacy against human transient receptor potential vanilloid 1 receptor (n=2); method in brief: as §2
Rattus norvegicus = species: Rattus norvegicus; test: Effective dose to produce maximal thermal desensitization in rat at 5 ug

T2 sequence (Q8NER1 whole entry): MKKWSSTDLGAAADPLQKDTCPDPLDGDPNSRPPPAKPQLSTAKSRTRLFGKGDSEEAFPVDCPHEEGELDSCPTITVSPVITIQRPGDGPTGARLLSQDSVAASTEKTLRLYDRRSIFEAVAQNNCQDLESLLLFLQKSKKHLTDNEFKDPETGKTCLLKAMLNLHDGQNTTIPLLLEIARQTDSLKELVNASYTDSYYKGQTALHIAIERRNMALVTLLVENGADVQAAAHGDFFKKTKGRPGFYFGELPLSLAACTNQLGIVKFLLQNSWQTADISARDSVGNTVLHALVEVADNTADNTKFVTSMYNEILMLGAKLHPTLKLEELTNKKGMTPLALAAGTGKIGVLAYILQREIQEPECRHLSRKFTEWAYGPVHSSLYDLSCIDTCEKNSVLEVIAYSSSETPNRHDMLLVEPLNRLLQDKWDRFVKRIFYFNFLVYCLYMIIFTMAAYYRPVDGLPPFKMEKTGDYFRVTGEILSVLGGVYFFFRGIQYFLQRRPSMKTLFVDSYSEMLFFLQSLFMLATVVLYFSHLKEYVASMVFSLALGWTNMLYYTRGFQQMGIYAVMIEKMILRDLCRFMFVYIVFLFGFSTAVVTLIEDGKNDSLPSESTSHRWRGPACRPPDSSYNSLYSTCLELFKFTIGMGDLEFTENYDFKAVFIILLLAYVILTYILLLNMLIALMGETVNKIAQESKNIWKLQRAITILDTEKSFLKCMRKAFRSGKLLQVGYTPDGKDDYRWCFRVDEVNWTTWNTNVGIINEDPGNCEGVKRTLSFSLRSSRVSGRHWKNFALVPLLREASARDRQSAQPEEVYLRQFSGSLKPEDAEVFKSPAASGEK
Sequence of Transient receptor potential cation channel subfamily V member 1 (Rattus norvegicus) (O35433 whole entry): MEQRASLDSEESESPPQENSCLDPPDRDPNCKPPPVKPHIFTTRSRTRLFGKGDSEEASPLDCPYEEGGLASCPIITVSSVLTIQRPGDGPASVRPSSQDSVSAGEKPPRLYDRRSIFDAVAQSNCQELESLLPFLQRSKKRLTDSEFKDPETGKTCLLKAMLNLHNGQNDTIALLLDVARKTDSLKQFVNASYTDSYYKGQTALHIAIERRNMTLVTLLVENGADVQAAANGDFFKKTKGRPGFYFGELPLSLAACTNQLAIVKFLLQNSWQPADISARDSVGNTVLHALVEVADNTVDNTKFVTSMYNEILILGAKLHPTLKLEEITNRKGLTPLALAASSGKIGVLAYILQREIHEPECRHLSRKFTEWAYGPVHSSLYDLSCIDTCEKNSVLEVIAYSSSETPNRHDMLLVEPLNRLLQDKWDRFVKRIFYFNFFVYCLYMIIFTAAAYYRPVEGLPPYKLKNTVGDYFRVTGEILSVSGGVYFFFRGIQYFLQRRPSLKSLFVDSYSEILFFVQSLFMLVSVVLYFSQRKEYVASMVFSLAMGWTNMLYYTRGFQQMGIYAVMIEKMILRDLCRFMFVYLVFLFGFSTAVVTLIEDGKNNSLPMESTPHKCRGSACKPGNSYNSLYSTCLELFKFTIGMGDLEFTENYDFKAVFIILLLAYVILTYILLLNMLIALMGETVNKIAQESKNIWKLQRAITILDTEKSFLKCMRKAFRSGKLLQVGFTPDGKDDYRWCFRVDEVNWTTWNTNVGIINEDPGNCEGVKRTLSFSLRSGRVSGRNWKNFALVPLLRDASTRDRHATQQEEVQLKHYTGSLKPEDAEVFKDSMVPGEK
T1 sequence (O35433 whole entry): as above

EC50 [1]: 3600 nM | EC50 [2]: 7240 nM | Efficacy [3]: > 40% | Efficacy [4]: 100%
SMILES: O=C(Nc1ccc(Cl)cc1)N1CCN(c2ccncc2)CC1

IC50 [5]: 5030 nM | EC50 [6]: 2670 nM | Efficacy [3]: 18%
SMILES: O=C(Nc1ccc(C(F)(F)F)cc1)N1CCN(c2cccnc2)CC1

IC50 [7]: > 10000 nM | IC50 [8]: > 10000 nM
SMILES: O=C(Nc1ccc(C(F)(F)F)cc1)N1CC2CC1CN2c1ncccc1C(F)(F)F (stereo not given)

IC50 [9]: 390 nM | EC50 [10]: 1960 nM | IC50 [8]: 2170 nM
SMILES: Cc1cccnc1C1CCN(C(=O)Nc2ccc(C(F)(F)F)cc2)CC1

IC50 [5]: 367 nM | IC50 [7]: 1010 nM
SMILES: O=C(Nc1cc2ccccc2cn1)N1CCN(c2ncccc2C(F)(F)F)CC1

IC50 [7]: 3980 nM | IC50 [8]: 908 nM
SMILES: O=C(Nc1ccc2ncccc2c1)N1CCN(c2ncccc2C(F)(F)F)CC1

IC50 [7]: 4360 nM
SMILES: O=C(Nc1ccc(C(F)(F)F)cc1)NC1CCN(c2ncccc2C(F)(F)F)CC1

EC50 [6]: 1280 nM | EC50 [11]: 1160 nM | Efficacy [3]: 100% | Efficacy [4]: 120%
SMILES: O=C(Nc1ccncc1)N1CCN(c2ncccc2C(F)(F)F)CC1

IC50 [12]: 12100 nM | IC50 [13]: > 10000 nM
SMILES: O=C(Nc1ccccn1)N1CCN(c2ncccc2C(F)(F)F)CC1

IC50 [14]: 8130 nM | IC50 [13]: 14700 nM
SMILES: O=C(Nc1cccc2cccnc12)N1CCN(c2ncccc2C(F)(F)F)CC1

IC50 [13]: 409 nM | IC50 [8]: 113 nM
SMILES: Cc1cccnc1N1CCN(C(=O)Nc2ccc(Cl)cc2)CC1

IC50 [5]: 538 nM | IC50 [7]: 1180 nM
SMILES: O=C(Nc1ccc(C(F)(F)F)cc1)N1CCCN(c2ncccc2C(F)(F)F)CC1

IC50 [5]: 290 nM | IC50 [13]: 194 nM
SMILES: Cc1cccnc1N1CCN(C(=O)Nc2ccc(C(F)(F)F)cc2)CC1

IC50 [13]: 863 nM
SMILES: O=C(Nc1ccc(C(F)(F)F)cc1)N1CCN(c2ccccn2)CC1

IC50 [13]: > 10000 nM | EC50 [6]: 7290 nM | Efficacy [3]: 11% | IC50 [8]: 2280 nM
SMILES: O=C(Nc1cccc2cnccc12)N1CCN(c2ncccc2C(F)(F)F)CC1

EC50 [1]: 8300 nM | EC50 [11]: 5260 nM | Efficacy [3]: 2% | Efficacy [4]: 36%
SMILES: O=C(Nc1cccc2ncccc12)N1CCN(c2ncccc2C(F)(F)F)CC1

IC50 [12]: 965 nM | IC50 [7]: > 10000 nM
SMILES: O=C(Nc1ccc(C(F)(F)F)cc1)C1CCN(c2ncccc2C(F)(F)F)CC1

IC50 [5]: > 10000 nM | IC50 [13]: 13100 nM | EC50 [15]: > 10000 nM
SMILES: O=C(Nc1ccc(C(F)(F)F)cc1)NC1CCN(c2ncccc2C(F)(F)F)C1 (stereo not given)

IC50 [16]: 526 nM | IC50 [13]: 2300 nM
SMILES: O=C(Nc1cnc2ccccc2c1)N1CCN(c2ncccc2C(F)(F)F)CC1

IC50 [9]: 90 nM
SMILES: O=C(Nc1ccc(C(F)(F)F)cc1)N1CCN(c2ncccc2C(F)(F)F)CC1

IC50 [14]: 74 nM | IC50 [13]: 100 nM | IC50 [17]: 6 nM and 4 nM and 3 nM
SMILES: O=C(Nc1ccc([N+](=O)[O-])cc1)N1CCN(c2ncccc2C(F)(F)F)CC1

IC50 [16]: 74 nM | IC50 [18]: 5 nM and 3 nM | IC50 [7]: 365 nM | IC50 [19]: 13 nM | IC50 [17]: 4 nM and 3 nM (2×)
SMILES: Oc1cc2c(cc1O)CN(C(=S)NCCc1ccc(Cl)cc1)CCC2 [CAPSAZEPINE]

IC50 [13]: 3720 nM | IC50 [8]: 2450 nM
SMILES: CC1CN(c2ncccc2C(F)(F)F)CC(C)N1C(=O)Nc1ccc(C(F)(F)F)cc1 (stereo not given)

EC50 [10]: 1720 nM | EC50 [20]: 1930 nM | Efficacy [3]: 86% | Efficacy [21]: 8%
SMILES: Cc1ccccc1C1CCN(C(=O)Nc2ccc(C(F)(F)F)cc2)CC1

IC50 [9]: 104 nM | IC50 [8]: 64 nM
SMILES: CC1CN(c2ncccc2C(F)(F)F)CCN1C(=O)Nc1ccc(C(F)(F)F)cc1 (stereo not given)

SMILES: COc1cc(CNC(=O)CCCC/C=C/C(C)C)ccc1O [CAPSAICIN]
ED50 (Rattus norvegicus): 3 µg
